According to ChEMBL document CHEMBL1143285, “Synthesis and biological evaluation of 2-phenylquinolones targeted at Tat/TAR recognition” (Bioorg Med Chem Lett, 2009):
Active and inactive are the calls of the source. The calls are words filed in the database; no cut-off is given here.

Columns and labels:
Jurkat [1] = assay: Cytotoxicity against human Jurkat cells at 100 uM after 72 hrs by MTT assay; format: cell-based
Outline: (§1)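 MTT viability readout in CEM and Jurkat cells after 72 h incubation with compounds up to 100 µM; EC50 derived where applicable.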

CCRF-CEM = assay: Cytotoxicity against human CEM cells at 100 uM after 72 hrs by MTT assay; format: cell-based; outline: as §1
[2] = system: Human immunodeficiency virus; assay: (§2) Inhibition of HIV Tat/TAR complex formation by fluorescence quenching assay
[3] = Aqueous solubility in buffer; format: physicochemical
[4] = system: Human immunodeficiency virus 1; assay: Antiviral activity against HIV1 infected in human CEM cells assessed as compound uptake after 3 hrs by fluorescence assay; format: functional, CCRF-CEM
Outline: (§3)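 Jurkat or CEM cells (2.5 × 10⁶/well) incubated in HBSS with compound at 100 µM, 3 h, 37 °C. Cells separated from medium by centrifugation through water-impermeable silicone-oil barrier, pellet lysed overnight in 0.1 M glycine–HCl pH 3.0, spun 5 min at 5600g. Compound in supernatant quantified by fluorescence at pH 3 against per-compound titration curve; reported as % uptake.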

[5] = system: Human immunodeficiency virus 1; assay: Antiviral activity against HIV1 infected in human Jurkat cells assessed as compound uptake after 3 hrs by fluorescence assay; format: functional; parameters: concentration or dose not given beside the values; outline: as §3
[6] = as §2; parameters: species or system Human immunodeficiency virus
Jurkat [7] = assay: Cytotoxicity against human Jurkat cells after 72 hrs by MTT assay; format: cell-based; outline: as §1
[8] = system: Human immunodeficiency virus 1; assay: Antiviral activity against HIV1 infected in human Jurkat cells assessed as compound uptake after 3 hrs by fluorescence assay in presence of lipofectamine; format: functional

| SMILES | Activity (Jurkat [1]) | Activity (CCRF-CEM) | Activity [2] | solubility [3] | Activity [4] [%] | Activity [5] [%] | Ki [6] [nM] | EC50 (Jurkat [7]) [nM] | Activity [8] |
| --- | --- | --- | --- | --- | --- | --- | --- | --- | --- |
| COc1cc(OC)c2c(=O)cc(-c3ccc(OCCCN4CCN(C)CC4)c(NC(=O)CCCN(C)C)c3)n(C)c2c1 | Non-toxic | Non-toxic | inactive | Soluble |  |  |  |  |  |
| COc1cc(OC)c2c(=O)cc(-c3ccc(OCCCN4CCCCC4)c(N)c3)n(C)c2c1 | Non-toxic | Non-toxic |  | Soluble | 1.8 | 0.94 | 1950 |  |  |
| COc1cc(OC)c2c(=O)cc(-c3ccc(OCCCN)c(N)c3)n(C)c2c1 | Non-toxic | Non-toxic |  | Soluble |  |  | 3850 |  |  |
| COc1cc(OC)c2c(=O)cc(-c3ccc(OCCCN)c(NC(=O)CCCN(C)C)c3)n(C)c2c1 | Non-toxic | Non-toxic |  | Soluble | 1.2 | 0.67 | 3030 |  |  |
| COc1cc(OC)c2c(=O)cc(-c3ccc(OCCCN4CCCCC4)cc3)n(C)c2c1 |  |  |  | Soluble |  | 3.27 | 1020 | 94700 |  |
| COc1cc(OC)c2c(=O)cc(-c3ccc(OCCCN)c(NC(=O)CCc4cccnc4)c3)n(C)c2c1 | Non-toxic | Non-toxic | inactive | Soluble |  |  |  |  |  |
| Cn1cc(C(=O)O)c(=O)c2cc(N)c(N3CCN(c4ccccn4)CC3)cc21 | Non-toxic | Non-toxic |  | Soluble | 7.5 | 23.2 | 2180 |  | <=40% |
| COc1cc(OC)c2c(=O)cc(-c3ccc(OCCCN4CCCCC4)c(NC(=O)CCCN(C)C)c3)n(C)c2c1 | Non-toxic | Non-toxic |  | Soluble |  |  | 2600 |  |  |
| COc1cc(OC)c2c(=O)cc(-c3ccc(O)c(N)c3)n(C)c2c1 | Non-toxic | Non-toxic | inactive | Soluble |  | 25 |  |  |  |
| COc1cc(OC)c2c(=O)cc(-c3ccc(OCCCN4CCN(C)CC4)c(N)c3)n(C)c2c1 | Non-toxic | Non-toxic |  | Soluble | 1.1 | 0.82 | 1580 |  |  |
